# In ChEMBL document CHEMBL1142136, “Contribution of target gene mutations and efflux to decreased susceptibility of Salmonella enterica serovar typhimurium to fluoroquinolones and other antimicrobials” (2007):
# Assays:
# Type in all cases: functional, Salmonella enterica subsp. enterica serovar Typhimurium
# Salmonella typhimurium [1] = assay: Antimicrobial activity against Salmonella enterica serovar Typhimurium S21 tolC::Kan
# How it was run: (§1)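 MICs by automated broth microdilution panels, interpreted to CLSI broth microdilution standards. Ciprofloxacin additionally tested by agar dilution across 0.0075 to 128 μg/ml. Quality control strains: E. coli ATCC 25922 and 35218, Enterococcus faecalis ATCC 29212, S. aureus ATCC 29213, P. aeruginosa ATCC 27853. Test strains are kanamycin-marked deletion mutants of ground-beef isolate S21.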
# Salmonella typhimurium [2] = assay: Antimicrobial activity against Salmonella enterica serovar Typhimurium S21-4 gyrA+ with ParC S80I mutation
# How it was run: (§2)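 MICs measured by broth microdilution on the Sensititre automated system and interpreted by CLSI broth microdilution standards. Ciprofloxacin was also tested by agar dilution, widening the range to 0.0075–128 μg/ml. Quality control strains were E. coli ATCC 25922 and 35218, E. faecalis ATCC 29212, S. aureus ATCC 29213 and P. aeruginosa ATCC 27853.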
# Salmonella typhimurium [3] = assay: Antimicrobial activity against Salmonella enterica serovar Typhimurium S21-1 gyrA+; how it was run: as §2
# Salmonella typhimurium [4] = assay: Antimicrobial activity against Salmonella enterica serovar Typhimurium CHS38 gyrA+ with GyrA D87G mutation; how it was run: as §2
# Salmonella typhimurium [5] = assay: Antimicrobial activity against Salmonella enterica serovar Typhimurium CS3 acrAB::Kan with GyrA S83F, D87N, ParC S80I mutation; how it was run: as §2
# Salmonella typhimurium [6] = assay: Antimicrobial activity against Salmonella enterica serovar Typhimurium CS9 gyrA+ with GyrA S83F, D87N, ParC S80I mutation; how it was run: as §2
# Salmonella typhimurium [7] = assay: Antimicrobial activity against Salmonella enterica serovar Typhimurium CS9 with GyrA S83F, D87N, ParC S80I mutation; how it was run: as §2
# Salmonella typhimurium [8] = assay: Antimicrobial activity against Salmonella enterica serovar Typhimurium S21-2 gyrA+ with ParC S80I mutation; how it was run: as §2
# Salmonella typhimurium [9] = assay: Antimicrobial activity against Salmonella enterica serovar Typhimurium S21-4 with GyrA S83F, ParC S80I mutation; how it was run: as §2
# Salmonella typhimurium [10] = assay: Antimicrobial activity against Salmonella enterica serovar Typhimurium S21 gyrA+; how it was run: as §2
# Salmonella typhimurium [11] = assay: Antimicrobial activity against Salmonella enterica serovar Typhimurium CHS38 with GyrA D87G mutation; how it was run: as §2
# Salmonella typhimurium [12] = assay: Antimicrobial activity against Salmonella enterica serovar Typhimurium CHS14 with GyrA D87G mutation; how it was run: as §2
# Salmonella typhimurium [13] = assay: Antimicrobial activity against Salmonella enterica serovar Typhimurium CHS18 acrAB::Kan with GyrA S38F mutation; how it was run: as §2
# Salmonella typhimurium [14] = assay: Antimicrobial activity against Salmonella enterica serovar Typhimurium S21-4 acrAB::Kan with GyrA S83F, ParC S80I mutation; how it was run: as §2
# Salmonella typhimurium [15] = assay: Antimicrobial activity against Salmonella enterica serovar Typhimurium S21; how it was run: as §2
# Salmonella typhimurium [16] = assay: Antimicrobial activity against Salmonella enterica serovar Typhimurium CS1 with GyrA S83F, D87N, ParC S80I mutation; how it was run: as §2
# Salmonella typhimurium [17] = assay: Antimicrobial activity against Salmonella enterica serovar Typhimurium CHS14 acrAB::Kan with GyrA D87G mutation; how it was run: as §2
# Salmonella typhimurium [18] = assay: Antimicrobial activity against Salmonella enterica serovar Typhimurium CS3 with GyrA S83F, D87N, ParC S80I mutation; how it was run: as §2
# Salmonella typhimurium [19] = assay: Antimicrobial activity against Salmonella enterica serovar Typhimurium S21-3 gyrA+ with ParC S80I mutation; how it was run: as §2
# Salmonella typhimurium [20] = assay: Antimicrobial activity against Salmonella enterica serovar Typhimurium CS3 gyrA+ with GyrA S83F, D87N, ParC S80I mutation; how it was run: as §2
# Salmonella typhimurium [21] = assay: Antimicrobial activity against Salmonella enterica serovar Typhimurium S21-3 acrAB::Kan with GyrA S83F, ParC S80I mutation; how it was run: as §2
# Salmonella typhimurium [22] = assay: Antimicrobial activity against Salmonella enterica serovar Typhimurium CHS14 gyrA+ with GyrA D87G mutation; how it was run: as §2
# Salmonella typhimurium [23] = assay: Antimicrobial activity against Salmonella enterica serovar Typhimurium GyrA S21-1 acrAB::Kan with GyrA S83F mutation; how it was run: as §2
# Salmonella typhimurium [24] = assay: Antimicrobial activity against Salmonella enterica serovar Typhimurium CHS14 tolC::Kan with GyrA D87G mutant; how it was run: as §2
# Salmonella typhimurium [25] = assay: Antimicrobial activity against Salmonella enterica serovar Typhimurium CHS18 tolC::Kan with GyrA S38F mutation; how it was run: as §2
# Salmonella typhimurium [26] = assay: Antimicrobial activity against Salmonella enterica serovar Typhimurium S21-2 acrAB::Kan with GyrA S83F, ParC S80I mutation; how it was run: as §2
# Salmonella typhimurium [27] = assay: Antimicrobial activity against Salmonella enterica serovar Typhimurium S21-3 with GyrA S83F, ParC S80I mutation; how it was run: as §2
# Salmonella typhimurium [28] = assay: Antimicrobial activity against Salmonella enterica serovar Typhimurium S21-2 tolC::Kan with GyrA S83F, ParC S80I mutation; how it was run: as §2
# Salmonella typhimurium [29] = assay: Antimicrobial activity against Salmonella enterica serovar Typhimurium CS1 tolC::Kan with GyrA S83F, D87N, ParC S80I mutation; how it was run: as §2
# Salmonella typhimurium [30] = assay: Antimicrobial activity against Salmonella enterica serovar Typhimurium CS1 gyrA+ with GyrA S83F, D87N, ParC S80I mutation; how it was run: as §2
# Salmonella typhimurium [31] = assay: Antimicrobial activity against Salmonella enterica serovar Typhimurium CHS18 with GyrA S38F mutation; how it was run: as §2
# Salmonella typhimurium [32] = assay: Antimicrobial activity against Salmonella enterica serovar Typhimurium S21-3 tolC::Kan with GyrA S83F, ParC S80I mutation; how it was run: as §2
# Salmonella typhimurium [33] = assay: Antimicrobial activity against Salmonella enterica serovar Typhimurium CS3 tolC::Kan with GyrA S83F, D87N, parC S80I mutation; how it was run: as §2
# Salmonella typhimurium [34] = assay: Antimicrobial activity against Salmonella enterica serovar Typhimurium CHS38 tolC::Kan with GyrA D87G mutation; how it was run: as §2
# Salmonella typhimurium [35] = assay: Antimicrobial activity against Salmonella enterica serovar Typhimurium CS9 acrAB::Kan with GyrA S83F, D87N, ParC S80I mutation; how it was run: as §2
# Salmonella typhimurium [36] = assay: Antimicrobial activity against Salmonella enterica serovar Typhimurium S21-1 tolC::Kan with GyrA S83F mutation; how it was run: as §2
# Salmonella typhimurium [37] = assay: Antimicrobial activity against Salmonella enterica serovar Typhimurium S21-1 GyrA S83F mutant; how it was run: as §2
# Salmonella typhimurium [38] = assay: Antimicrobial activity against Salmonella enterica serovar Typhimurium S21-4 tolC::Kan with GyrA S83F, ParC S80I mutation; how it was run: as §2
# Salmonella typhimurium [39] = assay: Antimicrobial activity against Salmonella enterica serovar Typhimurium S21-2 with GyrA S83F, ParC S80I mutation; how it was run: as §2
# Salmonella typhimurium [40] = assay: Antimicrobial activity against Salmonella enterica serovar Typhimurium CHS18 gyrA+ with GyrA S38F mutation; how it was run: as §2
# Salmonella typhimurium [41] = assay: Antimicrobial activity against Salmonella enterica serovar Typhimurium CS9 tolC::Kan with GyrA S83F, D87N, ParC S80I mutation; how it was run: as §2
# Salmonella typhimurium [42] = assay: Antimicrobial activity against Salmonella enterica serovar Typhimurium S21 acrAB::Kan; how it was run: as §1
# Salmonella typhimurium [43] = assay: Antimicrobial activity against Salmonella enterica serovar Typhimurium CHS38 acrAB::Kan with GyrA D87G mutation; how it was run: as §2
# Salmonella typhimurium [44] = assay: Antimicrobial activity against Salmonella enterica serovar Typhimurium CS1 acrAB::Kan with GyrA S83F, D87N, ParC S80I mutation; how it was run: as §2
smiles,measurement,setting,value
COc1c(N2CCNC(C)C2)c(F)cc2c(=O)c(C(=O)O)cn(C3CC3)c12 (stereo not drawn) [GATIFLOXACIN],MIC,Salmonella typhimurium [1],< 0.015 µg/mL
same,MIC,Salmonella typhimurium [2],2 µg/mL
same,MIC,Salmonella typhimurium [3],0.03 µg/mL
same,MIC,Salmonella typhimurium [4],< 0.015 µg/mL
same,MIC,Salmonella typhimurium [5],0.5 µg/mL
same,MIC,Salmonella typhimurium [6],0.06 µg/mL
same,MIC,Salmonella typhimurium [7],4 µg/mL
same,MIC,Salmonella typhimurium [8],0.25 µg/mL
same,MIC,Salmonella typhimurium [9],16 µg/mL
same,MIC,Salmonella typhimurium [10],0.03 µg/mL
same,MIC,Salmonella typhimurium [11],0.12 µg/mL
same,MIC,Salmonella typhimurium [12],0.25 µg/mL
same,MIC,Salmonella typhimurium [13],0.12 µg/mL
same,MIC,Salmonella typhimurium [14],0.06 µg/mL
same,MIC,Salmonella typhimurium [15],0.03 µg/mL
same,MIC,Salmonella typhimurium [16],4 µg/mL
same,MIC,Salmonella typhimurium [17],< 0.015 µg/mL
same,MIC,Salmonella typhimurium [18],4 µg/mL
same,MIC,Salmonella typhimurium [19],1 µg/mL
same,MIC,Salmonella typhimurium [20],0.06 µg/mL
same,MIC,Salmonella typhimurium [21],0.06 µg/mL
same,MIC,Salmonella typhimurium [22],0.03 µg/mL
same,MIC,Salmonella typhimurium [23],0.03 µg/mL
same,MIC,Salmonella typhimurium [24],< 0.015 µg/mL
same,MIC,Salmonella typhimurium [25],0.03 µg/mL
same,MIC,Salmonella typhimurium [26],0.06 µg/mL
same,MIC,Salmonella typhimurium [27],8 µg/mL
same,MIC,Salmonella typhimurium [28],0.06 µg/mL
same,MIC,Salmonella typhimurium [29],0.5 µg/mL
same,MIC,Salmonella typhimurium [30],0.06 µg/mL
same,MIC,Salmonella typhimurium [31],0.25 µg/mL
same,MIC,Salmonella typhimurium [32],0.06 µg/mL
same,MIC,Salmonella typhimurium [33],0.5 µg/mL
same,MIC,Salmonella typhimurium [34],< 0.015 µg/mL
same,MIC,Salmonella typhimurium [35],0.5 µg/mL
same,MIC,Salmonella typhimurium [36],0.03 µg/mL
same,MIC,Salmonella typhimurium [37],0.5 µg/mL
same,MIC,Salmonella typhimurium [38],0.06 µg/mL
same,MIC,Salmonella typhimurium [39],1 µg/mL
same,MIC,Salmonella typhimurium [40],0.06 µg/mL
same,MIC,Salmonella typhimurium [41],0.5 µg/mL
same,MIC,Salmonella typhimurium [42],< 0.015 µg/mL
same,MIC,Salmonella typhimurium [43],< 0.015 µg/mL
same,MIC,Salmonella typhimurium [44],0.5 µg/mL
C[C@H]1COc2c(N3CCN(C)CC3)c(F)cc3c(=O)c(C(=O)O)cn1c23.C[C@H]1COc2c(N3CCN(C)CC3)c(F)cc3c(=O)c(C(=O)O)cn1c23.O [LEVOFLOXACIN],MIC,Salmonella typhimurium [1],< 0.015 µg/mL
same,MIC,Salmonella typhimurium [2],2 µg/mL
same,MIC,Salmonella typhimurium [3],0.03 µg/mL
same,MIC,Salmonella typhimurium [4],< 0.015 µg/mL
same,MIC,Salmonella typhimurium [5],2 µg/mL
same,MIC,Salmonella typhimurium [6],0.06 µg/mL
same,MIC,Salmonella typhimurium [7],8 µg/mL
same,MIC,Salmonella typhimurium [8],0.25 µg/mL
same,MIC,Salmonella typhimurium [9],> 16 µg/mL
same,MIC,Salmonella typhimurium [10],0.03 µg/mL
same,MIC,Salmonella typhimurium [11],0.12 µg/mL
same,MIC,Salmonella typhimurium [12],0.25 µg/mL
same,MIC,Salmonella typhimurium [13],0.03 µg/mL
same,MIC,Salmonella typhimurium [14],0.25 µg/mL
same,MIC,Salmonella typhimurium [15],0.03 µg/mL
same,MIC,Salmonella typhimurium [16],8 µg/mL
same,MIC,Salmonella typhimurium [17],0.03 µg/mL
same,MIC,Salmonella typhimurium [18],8 µg/mL
same,MIC,Salmonella typhimurium [19],1 µg/mL
same,MIC,Salmonella typhimurium [20],0.06 µg/mL
same,MIC,Salmonella typhimurium [21],0.12 µg/mL
same,MIC,Salmonella typhimurium [22],0.06 µg/mL
same,MIC,Salmonella typhimurium [23],0.06 µg/mL
same,MIC,Salmonella typhimurium [24],< 0.015 µg/mL
same,MIC,Salmonella typhimurium [25],0.03 µg/mL
same,MIC,Salmonella typhimurium [26],0.12 µg/mL
same,MIC,Salmonella typhimurium [27],> 16 µg/mL
same,MIC,Salmonella typhimurium [28],0.06 µg/mL
same,MIC,Salmonella typhimurium [29],1 µg/mL
same,MIC,Salmonella typhimurium [30],0.06 µg/mL
same,MIC,Salmonella typhimurium [31],0.25 µg/mL
same,MIC,Salmonella typhimurium [32],0.12 µg/mL
same,MIC,Salmonella typhimurium [33],1 µg/mL
same,MIC,Salmonella typhimurium [34],< 0.015 µg/mL
same,MIC,Salmonella typhimurium [35],2 µg/mL
same,MIC,Salmonella typhimurium [36],0.06 µg/mL
same,MIC,Salmonella typhimurium [37],0.5 µg/mL
same,MIC,Salmonella typhimurium [38],0.25 µg/mL
same,MIC,Salmonella typhimurium [39],1 µg/mL
same,MIC,Salmonella typhimurium [40],0.06 µg/mL
same,MIC,Salmonella typhimurium [41],1 µg/mL
same,MIC,Salmonella typhimurium [42],< 0.015 µg/mL
same,MIC,Salmonella typhimurium [43],0.03 µg/mL
same,MIC,Salmonella typhimurium [44],2 µg/mL
